Measurements taken from ChEMBL document CHEMBL1122501, “Potential antiatherosclerotic agents. 2. (Aralkylamino)- and (alkylamino) benzoic acid analogues of cetaben” (1983).

How the values were obtained:
Rattus norvegicus [1] = assay: In vivo Sterol lowering activity at dose as 0.03 % of the diet.; type: functional
How it was run: (§1)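 Male CFE or CD-1 Sprague-Dawley rats, 140-150 g; 8 per control group, 4 per test group. Compound mixed into ground chow (w/w) via MeOH-CHCl3 (1:3) solution, solvent evaporated; controls got solvent-treated chow. Fed ad libitum 5 days, food intake monitored, killed fed and bled. Serum sterols and triglycerides by adapted autoanalyzer methods; mean percent of control, Student's t test.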

Rattus norvegicus [2] = assay: In vivo triglyceride lowering activity, dosed at 0.01 % of the diet.; type: functional; how it was run: as §1
[3] = biological target: T1, Sterol O-acyltransferase 1 (Rattus norvegicus) (UniProt O70536); assay: In vitro inhibitory activity against acyl coenzyme A:cholesterol acyltransferase (ACAT); set-up: concentration or dose not given beside the values; details: concentration not given here
T1 sequence (whole entry): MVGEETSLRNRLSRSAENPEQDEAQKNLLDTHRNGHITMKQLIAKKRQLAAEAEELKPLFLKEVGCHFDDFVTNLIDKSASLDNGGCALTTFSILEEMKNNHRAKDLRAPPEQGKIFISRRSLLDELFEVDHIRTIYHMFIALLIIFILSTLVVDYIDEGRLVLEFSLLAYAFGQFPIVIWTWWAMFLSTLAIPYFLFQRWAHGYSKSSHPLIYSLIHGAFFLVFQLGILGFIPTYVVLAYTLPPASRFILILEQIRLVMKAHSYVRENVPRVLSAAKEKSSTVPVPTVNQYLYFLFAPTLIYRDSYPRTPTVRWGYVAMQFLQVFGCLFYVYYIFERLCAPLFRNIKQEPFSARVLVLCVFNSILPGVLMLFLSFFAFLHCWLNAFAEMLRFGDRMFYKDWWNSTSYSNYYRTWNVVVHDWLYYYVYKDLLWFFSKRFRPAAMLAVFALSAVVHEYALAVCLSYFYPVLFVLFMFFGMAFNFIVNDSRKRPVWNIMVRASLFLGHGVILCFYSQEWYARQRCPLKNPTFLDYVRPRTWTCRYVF
How it was run: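 ACAT enzyme from rat adrenal homogenate in 0.2 M KH2PO4 buffer pH 7.4, 1000g 15 min 5 °C supernatant (microsomal fraction). Supernatant + BSA (50 mg/mL) + compound at final 5.2 μg/mL + buffer preincubated 10 min 37 °C; [14C]oleoyl-CoA (0.4 μCi) added, 30 min 37 °C. Lipids extracted, TLC; cholesteryl ester zone counted. Mean % inhibition vs no-compound control; Student's t test.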

Rattus norvegicus [4] = assay: In vivo Sterol lowering activity at dose as 0.10 % of the diet.; type: functional; how it was run: as §1
Rattus norvegicus [5] = assay: In vivo triglyceride lowering activity, dosed at 0.10 % of the diet.; type: functional; how it was run: as §1
Rattus norvegicus [6] = assay: In vivo Triglyceride lowering activity at dose as 0.03 % of the diet.; type: functional; how it was run: as §1
Rattus norvegicus [7] = assay: In vivo Sterol lowering activity at dose as 0.01 % of the diet.; type: functional; how it was run: as §1
Rattus norvegicus [8] = assay: In vivo triglyceride lowering activity dosed at 0.10 % of the diet; type: functional; how it was run: as §1
Rattus norvegicus [9] = assay: In vivo Triglyceride lowering activity at dose as 0.01 % of the diet; type: functional; how it was run: as §1
Rattus norvegicus [10] = assay: In vivo sterol lowering activity dosed at 0.10 % of the diet; type: functional; how it was run: as §1
Rattus norvegicus [11] = assay: In vivo triglyceride lowering activity, dosed at 0.03 % of the diet; type: functional; how it was run: as §1

## CCOC(=O)c1ccc(NC(=O)CCCCCc2ccc(Cl)cc2)cc1
Rattus norvegicus [1]
  serum sterol level, percent of control: 101%
Rattus norvegicus [2]
  Diet: 96%
[3]
  inhibition: 42%
Rattus norvegicus [4]
  serum sterol, percent of control: 99%
Rattus norvegicus [5]
  Diet: 104%
Rattus norvegicus [6]
  Diet: 95%
Rattus norvegicus [7]
  serum sterol, percent of control: 93%

## O=C(CCc1ccc(Cl)cc1)Nc1ccc(C(=O)O)cc1
Rattus norvegicus [1]
  serum sterol level, percent of control: 104%
Rattus norvegicus [2]
  Diet: 100%
[3]
  inhibition: 33%
Rattus norvegicus [4]
  serum sterol, percent of control: 96%
Rattus norvegicus [5]
  Diet: 100%
Rattus norvegicus [6]
  Diet: 115%
Rattus norvegicus [7]
  serum sterol, percent of control: 104%

## CCOC(=O)c1ccc(NCCCc2ccc(Cl)cc2)cc1C(=O)OCC
Rattus norvegicus [1]
  serum sterol level, percent of control: 99%
Rattus norvegicus [2]
  Diet: 93%
[3]
  inhibition: 54%
Rattus norvegicus [4]
  serum sterol, percent of control: 96%
Rattus norvegicus [5]
  Diet: 80%
Rattus norvegicus [6]
  Diet: 91%
Rattus norvegicus [7]
  serum sterol, percent of control: 95%

## O=C(/C=C/c1ccc(Cl)cc1)Nc1ccc(C(=O)O)cc1
Rattus norvegicus [1]
  serum sterol level, percent of control: 100%
Rattus norvegicus [2]
  Diet: 94%
[3]
  inhibition: 41%
Rattus norvegicus [4]
  serum sterol, percent of control: 120%
Rattus norvegicus [5]
  Diet: 116%
Rattus norvegicus [6]
  Diet: 109%
Rattus norvegicus [7]
  serum sterol, percent of control: 100%

## CCOC(=O)c1ccc(NC(=O)/C=C/c2ccc(Cl)cc2)cc1
Rattus norvegicus [1]
  serum sterol level, percent of control: 107%
Rattus norvegicus [2]
  Diet: 104%
[3]
  inhibition: 51%
Rattus norvegicus [4]
  serum sterol, percent of control: 107%
Rattus norvegicus [5]
  Diet: 80%
Rattus norvegicus [6]
  Diet: 110%
Rattus norvegicus [7]
  serum sterol, percent of control: 98%

## CCOC(=O)c1ccc(NCCCc2ccco2)cc1
Rattus norvegicus [1]
  serum sterol level, percent of control: 94%
Rattus norvegicus [2]
  Diet: 90%
[3]
  inhibition: 56%
Rattus norvegicus [4]
  serum sterol, percent of control: 101%
Rattus norvegicus [5]
  Diet: 83%
Rattus norvegicus [6]
  Diet: 96%
Rattus norvegicus [7]
  serum sterol, percent of control: 96%

## O=C(O)c1ccc(NCCCc2ccc([N+](=O)[O-])cc2)cc1
Rattus norvegicus [1]
  serum sterol level, percent of control: 91%
Rattus norvegicus [2]
  Diet: 78%
[3]
  inhibition: 18%
Rattus norvegicus [4]
  serum sterol, percent of control: 96%
Rattus norvegicus [5]
  Diet: 83%
Rattus norvegicus [6]
  Diet: 75%
Rattus norvegicus [7]
  serum sterol, percent of control: 98%

## Nc1ccccc1CCCNc1ccc(C(=O)O)cc1
Rattus norvegicus [1]
  serum sterol level, percent of control: 96%
Rattus norvegicus [2]
  Diet: 99%
[3]
  inhibition: 15%
Rattus norvegicus [4]
  serum sterol, percent of control: 84%
Rattus norvegicus [5]
  Diet: 92%
Rattus norvegicus [6]
  Diet: 84%
Rattus norvegicus [7]
  serum sterol, percent of control: 121%

## O=C(O)c1ccc(N(CCCc2ccc(Cl)cc2)CCCc2ccc(Cl)cc2)cc1
Rattus norvegicus [1]
  serum sterol level, percent of control: 84%
Rattus norvegicus [2]
  Diet: 126%
[3]
  inhibition: 33%
Rattus norvegicus [4]
  serum sterol, percent of control: 98%
Rattus norvegicus [5]
  Diet: 85%
Rattus norvegicus [6]
  Diet: 91%
Rattus norvegicus [7]
  serum sterol, percent of control: 98%

## CCOC(=O)c1ccc(NC(=O)CCc2ccc(Cl)cc2)cc1
Rattus norvegicus [8]
  serum triglycerides, percent of control: 66%
Rattus norvegicus [1]
  serum sterol level, percent of control: 107%
Rattus norvegicus [9]
  Diet: 85%
[3]
  inhibition: 30%
Rattus norvegicus [4]
  serum sterol, percent of control: 99%
Rattus norvegicus [6]
  Diet: 101%
Rattus norvegicus [7]
  serum sterol, percent of control: 101%

## CCOC(=O)c1ccc(NCCc2ccc(Cl)cc2)cc1
Rattus norvegicus [8]
  serum triglycerides, percent of control: 60%
Rattus norvegicus [1]
  serum sterol level, percent of control: 113%
Rattus norvegicus [9]
  Diet: 70%
[3]
  inhibition: 37%
Rattus norvegicus [4]
  serum sterol, percent of control: 97%
Rattus norvegicus [6]
  Diet: 90%
Rattus norvegicus [7]
  serum sterol, percent of control: 115%

## O=C(CCCCCc1ccc(Cl)cc1)Nc1ccc(C(=O)O)cc1
Rattus norvegicus [1]
  serum sterol level, percent of control: 93%
Rattus norvegicus [2]
  Diet: 96%
[3]
  inhibition: 18%
Rattus norvegicus [4]
  serum sterol, percent of control: 99%
Rattus norvegicus [5]
  Diet: 90%
Rattus norvegicus [6]
  Diet: 104%
Rattus norvegicus [7]
  serum sterol, percent of control: 86%

## CCOC(=O)c1ccc(NCCCc2ccccc2[N+](=O)[O-])cc1
Rattus norvegicus [1]
  serum sterol level, percent of control: 96%
Rattus norvegicus [9]
  Diet: 70%
[3]
  inhibition: 9%
Rattus norvegicus [4]
  serum sterol, percent of control: 89%
Rattus norvegicus [5]
  Diet: 68%
Rattus norvegicus [6]
  Diet: 83%
Rattus norvegicus [7]
  serum sterol, percent of control: 93%

## O=C(O)c1ccc(NCCCc2c(Cl)cccc2Cl)cc1
[3]
  inhibition: 21%
Rattus norvegicus [4]
  serum sterol, percent of control: 106%
Rattus norvegicus [5]
  Diet: 82%

## COc1ccc(CCCNc2ccc(C(=O)O)cc2)cc1
Rattus norvegicus [1]
  serum sterol level, percent of control: 86%
Rattus norvegicus [2]
  Diet: 82%
[3]
  inhibition: 38%
Rattus norvegicus [10]
  serum sterol, percent of control: 70%
Rattus norvegicus [5]
  Diet: 91%
Rattus norvegicus [6]
  Diet: 89%
Rattus norvegicus [7]
  serum sterol, percent of control: 89%

## CCOC(=O)c1ccc(NC(=O)CCCCC(=O)c2ccc(Cl)cc2)cc1
Rattus norvegicus [1]
  serum sterol level, percent of control: 88%
Rattus norvegicus [2]
  Diet: 110%
[3]
  inhibition: 37%
Rattus norvegicus [4]
  serum sterol, percent of control: 90%
Rattus norvegicus [5]
  Diet: 96%
Rattus norvegicus [6]
  Diet: 131%
Rattus norvegicus [7]
  serum sterol, percent of control: 90%

## CCOC(=O)c1ccc(NC(=O)CCc2ccc(C)cc2)cc1
Rattus norvegicus [1]
  serum sterol level, percent of control: 99%
Rattus norvegicus [2]
  Diet: 73%
[3]
  inhibition: 25%
Rattus norvegicus [4]
  serum sterol, percent of control: 88%
Rattus norvegicus [5]
  Diet: 69%
Rattus norvegicus [6]
  Diet: 64%
Rattus norvegicus [7]
  serum sterol, percent of control: 97%

## CCOC(=O)Cc1ccc(NCCCc2ccc(Cl)cc2)cc1
Rattus norvegicus [1]
  serum sterol level, percent of control: 91%
Rattus norvegicus [11]
  serum triglycerides, percent of control: 126%
Rattus norvegicus [2]
  Diet: 119%
[3]
  inhibition: 91%
Rattus norvegicus [4]
  serum sterol, percent of control: 91%
Rattus norvegicus [5]
  Diet: 67%
Rattus norvegicus [7]
  serum sterol, percent of control: 103%

## CCOC(=O)c1ccc(NCCCCCC(=O)c2ccc(Cl)cc2)cc1
Rattus norvegicus [1]
  serum sterol level, percent of control: 92%
Rattus norvegicus [11]
  serum triglycerides, percent of control: 56%
Rattus norvegicus [2]
  Diet: 76%
[3]
  inhibition: 50%
Rattus norvegicus [4]
  serum sterol, percent of control: 99%
Rattus norvegicus [5]
  Diet: 79%
Rattus norvegicus [7]
  serum sterol, percent of control: 98%

## O=C(OCC(O)CO)c1ccc(NCCCc2ccccc2)cc1 (stereo not given)
Rattus norvegicus [8]
  serum triglycerides, percent of control: 49%
Rattus norvegicus [1]
  serum sterol level, percent of control: 85%
Rattus norvegicus [9]
  Diet: 57%
[3]
  inhibition: 21%
Rattus norvegicus [10]
  serum sterol, percent of control: 74%
Rattus norvegicus [6]
  Diet: 92%
Rattus norvegicus [7]
  serum sterol, percent of control: 90%

## O=C(O)c1ccc(NCCc2ccc(Cl)cc2)cc1
Rattus norvegicus [8]
  serum triglycerides, percent of control: 67%
Rattus norvegicus [1]
  serum sterol level, percent of control: 90%
Rattus norvegicus [2]
  Diet: 114%
[3]
  inhibition: 6%
Rattus norvegicus [4]
  serum sterol, percent of control: 105%
Rattus norvegicus [6]
  Diet: 91%
Rattus norvegicus [7]
  serum sterol, percent of control: 106%

## CCOC(=O)c1ccc(NCCCc2ccccc2F)cc1
Rattus norvegicus [1]
  serum sterol level, percent of control: 100%
Rattus norvegicus [2]
  Diet: 106%
[3]
  inhibition: 37%
Rattus norvegicus [4]
  serum sterol, percent of control: 97%
Rattus norvegicus [5]
  Diet: 92%
Rattus norvegicus [6]
  Diet: 116%
Rattus norvegicus [7]
  serum sterol, percent of control: 104%
